Screening data (PubChem)
Sampled rows, rich in hits. Any-hit rate of the full collection: about 1.1%.
miR-122 sensor – blocks miR-122 activity in Huh7 sensor cells; Huh7 miR-122 Renilla luciferase sensor, 48 h; neutral wells = 0, positive control = 100; activation (reporter increase), % at 12.5 µM; hit rate 0.3% among 340,000; AID 602342;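 active = mean replicate activation score at least 90 and every replicate individually at or above 90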;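 also: higher luciferase means less miR-122 activity so hits act as miR-122 inhibitors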
Cneo AK release – causes C. neoformans cell lysis; adenylate kinase release luminescence, 4 h; normalised: neutral wells 0, clomiphene wells 100; lysis activity, % at 15 µM; hit rate 0.2% among 360,000; AID 651654;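 active = mean lysis activity across replicates of at least 80%, whatever share of replicates individually reach that level; inactive = mean lysis activity below 80%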
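Material: C. neoformans cells; Schedule: 4 h static compound exposure, 37 °C, read 1 h post-reagent; Measured by: adenylate kinase release luminescence; Read-out: signal increase indicating cell lysis; Controls: Clomiphene as positive lysis control.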
CAL PDZ FP-1 – inhibitors of human CAL PDZ peptide binding | purified CAL PDZ, TMR-peptide fluorescence polarization, 1 h | inhibition, % at 24.9 µM | hit rate 0.92% among 300,000;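 active = mean inhibition of at least 30% with at least half of replicates also reaching 30%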;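 also: 0% = DMSO neutral control and 100% = excess unlabeled competitor peptide PRC23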
PglD inh – PglD (C. jejuni) enzyme inhibition; purified PglD enzyme, DTNB colorimetric CoA detection; inhibition, % at 12.5 µM; AID 602405; hit rate 0.098% among 360,000; in the data active = inhibition above about 16%, passing the limit was not always enough
CAL PDZ FP-2 – human CAL PDZ-peptide interaction inhibition. Q9HD26. purified CAL PDZ, TMR-peptide fluorescence polarization, 1 h. inhibition, % at 20 µM. hit rate 0.02% among 330,000;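 active = highest replicate inhibition of at least 40%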;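 also: plate controls were DMSO neutral control wells for no effect and unlabeled competitor peptide control wells for full effect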
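Assay system – tagged CAL PDZ protein CerCALP, purified · Timing – 1 h at RT · Compound – single point, 20 µM · Measured by – fluorescence polarization from S- and P-plane intensities, G-factor corrected · Evaluation – inhibition from polarization loss · Probe or stimulus – TMR reporter peptide T*-PRC34 · Buffer or medium – pH 7.4 phosphate-saline buffer, reducing agent, detergent, IgG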
Starred values were filed as active, the others as inactive; nt = not tested or not shown; + = active, no number; [ ] = remark or other dose.

SMILES	miR-122 sensor	Cneo AK release	CAL PDZ FP-1	PglD inh	CAL PDZ FP-2
Cc1ccc(S(=O)(=O)N[C@@H]2CC[C@H](CCNC(=O)C3CCCC3)O[C@@H]2CO)cc1	1[16.7 µM]	86*	nt	2	nt
CN(C)C(CNC(=O)c1cccc(S(=O)(=O)Nc2ccccc2Cl)c1)c1ccco1 (stereo unspecified)	6	0	32*	-2	0
CCOC(=O)c1c(C)[nH]c(C(=O)NCCc2ccc(OC)c(OC)c2)c1C	nt	-10	-4	-2	-4
O=C(NCCCN1CCOCC1)c1cccc(S(=O)(=O)Nc2cc(Cl)ccc2Cl)c1	nt	nt	38*	nt	-1
Cc1ccc(CNS(=O)(=O)c2ccc(C(F)(F)F)cc2)n1C	0	-1	58*	-2	1
COc1ccc(C(C[N+](=O)[O-])c2c(-c3ccccc3)cc3ccccn23)cc1OC (stereo unspecified)	0	1	-1	0	1
C[C@H](CO)N1C[C@H](C)[C@@H](CN(C)CC2CC2)Oc2c(NC(=O)C3CC3)cccc2C1=O	149*[16.7 µM]	-1	-3	6	0
C[C@H](CO)N1C[C@H](C)[C@@H](CN(C)C(=O)NC2CCCCC2)Oc2ncc(-c3ccccc3F)cc2C1=O	29[16.7 µM]	-9	nt	-3	nt
C=CCN1C(=O)C(C)S/C1=N\S(=O)(=O)c1ccc(Cl)cc1 (stereo unspecified)	-1	-1	0	3	0
O=C(NCc1ccc(F)cc1)[C@@H]1[C@@H](CO)[C@@H]2Cn3c(cccc3=O)[C@@H]2N1CC1CC1	7[16.7 µM]	0	nt	1	nt
O=C(Nc1cccc(C(F)(F)F)c1)c1ccc(Cn2cc(Br)cn2)o1	6	8	76*	-6	-1
O=C1c2cccc3c([N+](=O)[O-])ccc(c23)C(=O)N1Cc1cccnc1	nt	nt	37*	nt	1
CCc1ccc(N2C(=O)CC(N3CCN(Cc4ccc5c(c4)OCO5)CC3)C2=O)cc1 (stereo unspecified)	4	nt	85*	nt	-1
O=C(Nc1ccccc1)OC1CCC2CC1CCC2OC(=O)Nc1ccccc1 (stereo unspecified)	-2	-2	32*	4	-1
Cc1ccc(S(=O)(=O)N2CCOCC2)cc1C(=O)N1CCN(c2ncccn2)CC1	-7	0	51*	-4	0
C[C@H]1CCCCO[C@H](CN(C)S(=O)(=O)c2ccccc2)[C@@H](C)CN([C@@H](C)CO)C(=O)c2cc(NC(=O)Nc3ccccc3)ccc2O1	12[16.7 µM]	0	nt	3	nt
CN(CCCCCCCCCCN(C)C(=O)Oc1cccc([N+](C)(C)C)c1)C(=O)Oc1cccc([N+](C)(C)C)c1	-5	3	22	7	0
CN1C(=O)c2cc(NC(=O)Cc3ccccc3)ccc2OC[C@@H]2O[C@H](CC(=O)NCc3ccc(Cl)cc3)CC[C@@H]21	293*[16.7 µM]	-2	nt	1	nt
COc1ccc(N(CC(=O)N2CCCCCC2)S(=O)(=O)c2ccc(OC)c(OC)c2)cc1	17	-3	51*	5	-1
O=C1NC(=O)C(CSc2ccccc2)(c2ccccc2)N1 (stereo unspecified)	1	1	42*	3	0
CCOC(=O)CNS(=O)(=O)c1cc(-c2nnc(Nc3ccc4c(c3)OCO4)c3ccccc23)ccc1C	106*	nt	-4	nt	0
O=C1OC(CCl)CN1Cc1c(Cl)cccc1Cl (stereo unspecified)	nt	nt	2	nt	-1
CCCn1nnnc1SCC(=O)N1CCCC1	5	0	43*	6	-1
CC1(CSc2ccccc2)CC(=O)N1 (stereo unspecified)	-4	-18	nt	1	nt
NC(=O)NC(=O)COC(=O)CCCSc1nc2ccccc2s1	3	0	-2	0	-2
SMILES	miR-122 sensor	Cneo AK release	CAL PDZ FP-1	PglD inh	CAL PDZ FP-2
CO[C@@H]1CN(C)C(=O)c2ccc(NC(=O)Nc3ccccc3)cc2OC[C@H](C)N(C(C)=O)C[C@H]1C	1[16.7 µM]	119*	nt	-1	nt
OCCn1c(SC2CCCCC2)nc2ccccc21	-14	2	47*	-4	0
C[C@@H]1CN([C@H](C)CO)C(=O)Cc2cc(NC(=O)NC3CCCCC3)ccc2O[C@@H]1CN(C)Cc1ccccc1	35[16.7 µM]	92*	nt	3	nt
Cc1ccc(-c2ccc3c(c2)O[C@@H](CN(C)Cc2ccc(F)cc2)[C@@H](C)CN([C@H](C)CO)S3(=O)=O)cc1	13[16.7 µM]	83*	nt	-2	nt
COc1ccccc1NC(=O)N[C@H]1CC[C@@H](CCn2cc(-c3ccccc3OC)nn2)O[C@H]1CO	nt	0	nt	1	nt
CCCCC(O)(CCCC)C(=O)NN(C(=O)OC)c1ccccc1	144*	3	4	2	-1
CC(=O)c1cccc(NC(=O)CCNC(=O)c2cccc(C)c2)c1	0	0	71*	-2	-1
CCC(C)c1ccccc1NC(=O)c1cc2cccc([N+](=O)[O-])c2[nH]1 (stereo unspecified)	17	-3	nt	7	nt
Cc1cccc(C(=O)OC(C)C(=O)N2CCc3ccccc3C2)c1C (stereo unspecified)	nt	-1	52*	6	-1
CCn1c(SCc2ccc(C)cc2)nnc1C1CCN(S(=O)(=O)c2ccc(OC)cc2)CC1	-13	-5	2	0	-1
CC(OC(=O)/C=C/c1ccc2ccccc2n1)C(=O)Nc1ccc(S(N)(=O)=O)cc1 (stereo unspecified)	-4	1	nt	5	-1
CC(=O)c1cc(Cl)ccc1OCC(=O)Nc1cccc(S(=O)(=O)N2CCCC2)c1	nt	nt	50*	nt	-1
COc1ccc(-c2ccc([C@H]3[C@H](C#N)N(C(=O)c4cccnc4)[C@H]3CO)cc2)cc1	nt	4	nt	0	nt
COc1ccc(NC(=O)N(C)C[C@H]2OCCCC[C@@H](C)Oc3ccc(NC(=O)c4ccccc4)cc3C(=O)N([C@H](C)CO)C[C@H]2C)cc1	44[16.7 µM]	83*	nt	2	nt
OCCCc1cn(Cc2ccccc2)c2ccccc12	-2	-1	56*	-3	nt
O=C(O)C[C@@H]1CC[C@@H]2[C@H](COC[C@H](O)CN2S(=O)(=O)c2ccc(F)cc2)O1	0[16.7 µM]	83*	nt	-2	nt
Cc1cc(C)cc(CC(=O)N2CCC2(C)C(=O)NS(=O)(=O)c2ccc(Br)cc2)c1 (stereo unspecified)	8	0	nt	-2	nt
Cc1cc(C)nc(NCC(O)CNc2ccccc2C)n1 (stereo unspecified)	1	nt	62*	nt	-1
COc1cccc(-c2cn(CC[C@@H]3CC[C@H](NC(C)=O)[C@H](CO)O3)nn2)c1	nt	0	nt	-4	nt
CCCNC(=O)C[C@H]1C[C@H]2c3cc(NC(=O)c4ccc5c(c4)OCO5)ccc3O[C@H]2[C@@H](CO)O1	-6[16.7 µM]	-9	nt	-6	nt
CCCN(C)C[C@H]1Oc2cc(C3=CCCC3)ccc2S(=O)(=O)N([C@H](C)CO)C[C@H]1C	8[16.7 µM]	nt	nt	nt	nt
CC(C)NC(=O)N(C)C[C@@H]1OCCCC[C@H](C)Oc2ccc(NC(=O)Cc3ccccc3)cc2C(=O)N([C@H](C)CO)C[C@@H]1C	-8[16.7 µM]	-1	nt	-2	nt
